Results on two molecules are retold here after PubChem BioAssay AID651938 (NMMLSC, 2012).

In this assay the target is Fluorogen activating protein scFv HL1.1-TO1 (AM2.2, synthetic construct). As to the kind of experiment: competition with TO1-2p for soluble AM2.2 – biochemical, soluble FAP, fluorescence competition, artefact control for beta2AR internalization ligand project, dose response (AID 651938). The following applies: Soluble FAP AM2.2 with TO1-2p fluorogen. In a few lines:
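Assay system: soluble purified FAP AM2.2; Medium: cPBS buffer; Probe or stimulus: TO1-2p fluorogen, 10× Kd; Compound dosing: serial dilution series, water-diluted DMSO stocks; Read-out: EC50 from variable-slope sigmoidal curve fit.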

For orientation: EC50 means the concentration at which the effect is half-maximal. In the case of `Cc1ccc(S(=O)(=O)N(C)CC(=O)N2CCN(c3ccccn3)CC2)cc1`, the EC50 is 19.8 µM.

Consider `CN(CC(=O)N1CCN(c2ccccn2)CC1)S(=O)(=O)c1ccc(Cl)cc1`, for which the EC50 is 2.73 µM.
